According to ChEMBL document CHEMBL3808291, “Bifunctional Peptide-Based Opioid Agonist-Nociceptin Antagonist Ligands for Dual Treatment of Acute and Neuropathic Pain” (J Med Chem, 2016):
The source made the active and inactive calls. Numbered stars: 1 amine (or outer) side, 2 acyl side, 3 side chain; on linkers, the order of the positions; unused ones are H or OH. Square brackets hold non-standard residues; d marks the D form. Peptide text beside a SMILES is read from it. X1 = O=C1[C@@H](N[*:1])Cc2ccccc2CN1CCC(=O)[*:2]; Phe(4-F) = N[C@@H](Cc1ccc(F)cc1)C(=O)O; Dmt = Cc1cc(O)cc(C)c1C[C@H](N)C(=O)O

Columns and labels:
Mus musculus [1] = assay: Antinociceptive activity in C57BL6 mouse model of acute pain assessed as increase in withdrawal latency from radiant heat source at 390 nmol/kg, iv measured after 15 to 30 mins by tail flick assay; type: functional, organism-based
Outline: (§1)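 Male C57BL6 mice (20–25 g); compound or saline given iv into tail vein (po also tested). Radiant heat on ventral tail, latency to withdrawal/shaking recorded at baseline and 5, 15, 30, 60, 120 min (later points also reported); normalized as %MPE; 8–10 mice per group.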

Mus musculus [2] = assay: Antinociceptive activity in C57BL6 mouse model of acute pain assessed as increase in withdrawal latency from radiant heat source at 390 nmol/kg, iv measured after 60 mins by tail flick assay; type: functional, organism-based; outline: as §1
Mus musculus [3] = assay: (§2) Antiallodynic activity in intrathecally dosed albino Swiss CD1 IGS mouse model of chronic constriction injury-induced neuropathic pain assessed as increase in mechanical threshold for paw withdrawal administered on day 7 to 16 after CCI surgery measured 30 mins post dose by Von Frey test; type: functional
Outline: (§3)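 Male Albino Swiss CD-1 mice (30–35 g), sciatic chronic constriction injury under chloral hydrate; tested days 7–16 post-surgery. Compound in water for injection, 5 µL intrathecal by lumbar puncture L5–L6 in awake mice.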

Mus musculus [4] = assay: Antihyperalgesic activity in intrathecally dosed albino Swiss CD1 IGS mouse model of chronic constriction injury-induced neuropathic pain assessed as increase in paw withdrawal latency administered on day 7 to 16 after CCI surgery measured 30 mins post dose by cold plate test; type: functional; outline: as §3
Mus musculus [5] = assay: as §2, with “in” for “in intrathecally dosed”, “withdrawal at 10 ug, it” for “withdrawal”, “test relative to control” for “test”; type: functional
Mus musculus [6] = assay: Antihyperalgesic activity in albino Swiss CD1 IGS mouse model of chronic constriction injury-induced neuropathic pain assessed as increase in paw withdrawal latency at 10 ug, it administered on day 7 to 16 after CCI surgery measured 30 mins post dose by cold plate test relative to control; type: functional
Mus musculus [7] = assay: Antinociceptive activity in C57BL6 mouse model of acute pain assessed as increase in withdrawal latency from radiant heat source at 10 ug, iv measured after 5 to 120 mins by tail flick assay relative to control; type: functional
Mus musculus [8] = assay: Antinociceptive activity in C57BL6 mouse model of acute pain assessed as increase in withdrawal latency from radiant heat source at >10 ug, iv measured after 5 to 120 mins by tail flick assay relative to control; type: functional
Mus musculus [9] = assay: Antinociceptive activity in iv dosed C57BL6 mouse model of acute pain assessed as increase in withdrawal latency from radiant heat source measured after 5 to 120 mins by tail flick assay; type: functional, organism-based
Outline: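 Male C57BL6 mice (20–25 g), restrained; compound or saline control injected intravenously into tail vein. Radiant heat light beam applied to ventral tail; latency to withdrawal or tail shake recorded at baseline and 5, 15, 30, 60, 120 min post-injection. Latencies normalized as %MPE (mean ± SEM); groups of 8–10 mice.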

Mus musculus [10] = assay: as §2, with “in” for “in intrathecally dosed”, “withdrawal at >10 ug, it” for “withdrawal”, “test relative to control” for “test”; type: functional
Mus musculus [11] = assay: Antihyperalgesic activity in albino Swiss CD1 IGS mouse model of chronic constriction injury-induced neuropathic pain assessed as increase in paw withdrawal latency at >10 ug, it administered on day 7 to 16 after CCI surgery measured 30 mins post dose by cold plate test relative to control; type: functional
Nociceptin receptor [12] = target: T1, Nociceptin receptor (Homo sapiens, UniProt P41146); assay: Antagonist activity at human nociceptin receptor expressed in HEK293 cells assessed as inhibition of OFQ/nociceptin-induced suppression of cAMP accumulation up to 20 uM preincubated for 15 mins followed by OFQ/nociceptin addition by luciferase reporter gene assay; type: functional, cell-based
Nociceptin receptor [13] = target: T1, Nociceptin receptor; assay: Agonist activity at human nociceptin receptor expressed in HEK293 cells assessed as inhibition of forskolin-stimulated cAMP production up to 10 uM preincubated for 15 mins followed by forskolin addition measured for 90 mins by luciferase reporter gene assay; type: functional, cell-based
Outline: (§4)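 HEK293 cells stably expressing human NOP and GloSensor, in Hepes buffer pH 7.4 with 1 mM d-luciferin, pre-equilibrated 2 h at 25 °C. Compound at various concentrations added 15 min before forskolin (0.5 µM final); luminescence read kinetically for 90 min at 25 °C with 0.5 mM IBMX. At least two experiments in duplicate.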

Mus musculus [14] = assay: Neurotoxicity in intrathecally dosed albino Swiss CD1 IGS mouse assessed as motor impairment measured after 15 to 120 mins post dose by rotarod test; type: toxicity, organism-based; conditions: in vivo, icv_or_intrathecal
Outline: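 Intrathecal dosing (water for injection, 5 µL) to male CD-1 mice. After three training sessions, mice placed on accelerating rod (2 to 40 rpm over 300 s cutoff); tested 15 and 120 min after injection.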

Mus musculus [15] = assay: Antiallodynic activity in albino Swiss CD1 IGS mouse model of streptozocin-induced type1 diabetic neuropathic pain assessed as increase in mechanical threshold for paw withdrawal at 0.007 nmol, it administered on day 10 after STZ injection measured at 30 mins post dose by Von Frey test; type: functional, organism-based
Outline: (§5)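 Male Albino Swiss CD-1 mice made diabetic by single ip streptozocin 200 mg/kg; glucose >300 mg/dL required; tested day 10. Compound in water for injection, 5 µL intrathecal at L5–L6; von Frey or cold plate (2 °C, 30 s cutoff) at 30, 90, 180 min; 6–8 mice per group.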

Mus musculus [16] = assay: Antiallodynic activity in albino Swiss CD1 IGS mouse model of streptozocin-induced type1 diabetic neuropathic pain assessed as increase in mechanical threshold for paw withdrawal at 0.007 nmol, it administered on day 10 after STZ injection measured at 180 mins post dose by Von Frey test; type: functional, organism-based; outline: as §5
Mus musculus [17] = assay: Antihyperalgesic activity in albino Swiss CD1 IGS mouse model of streptozocin-induced type1 diabetic neuropathic pain assessed as increase in paw withdrawal latency at 0.007 nmol, it administered on day 10 after STZ injection measured at 180 mins post dose by […]; type: functional, organism-based; outline: as §5
Mus musculus [18] = assay: Antiallodynic activity in albino Swiss CD1 IGS mouse model of streptozocin-induced type1 diabetic neuropathic pain assessed as increase in mechanical threshold for paw withdrawal at 0.005 nmol, it administered on day 10 after STZ injection measured at 30 mins post dose by Von Frey test; type: functional, organism-based
Outline: (§6)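 Male CD-1 mice (30–35 g). CCI: sciatic constriction injury, tested on days 7–16 after surgery. STZ diabetes: single ip streptozocin 200 mg/kg; mice with glucose >300 mg/dL included, tested on day 10. Drug in water for injection, given it (5 µL, L5–L6 lumbar puncture) to conscious mice. von Frey (cutoff 6 g) or cold plate (2 °C, 30 s cutoff, paw lift) at 30, 90, 180 min; 6–8 mice/group.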

Nociceptin receptor [19] = target: T1, Nociceptin receptor; assay: Displacement of [3H]OFQ/nociceptin from human nociceptin receptor expressed in HEK293 cell membrane incubated for 1 hr by TopCount scintillation counting method; type: cell membranes
Mus musculus [20] = assay: Antiallodynic activity in albino Swiss CD1 IGS mouse model of streptozocin-induced type1 diabetic neuropathic pain assessed as increase in mechanical threshold for paw withdrawal at 0.005 nmol, it administered on day 10 after STZ injection measured at 180 mins post dose by Von Frey test; type: functional, organism-based; outline: as §6
Mus musculus [21] = assay: Antihyperalgesic activity in albino Swiss CD1 IGS mouse model of streptozocin-induced type1 diabetic neuropathic pain assessed as increase in paw withdrawal latency at 0.005 nmol, it administered on day 10 after STZ injection measured at 180 mins post dose by […]; type: functional, organism-based; outline: as §6
Nociceptin receptor [22] = target: T1, Nociceptin receptor; assay: Partial agonist activity at human nociceptin receptor expressed in HEK293 cells assessed as inhibition of forskolin-stimulated cAMP production preincubated for 15 mins followed by forskolin addition measured for 90 mins by luciferase reporter gene assay relative to nociceptin; type: functional, cell-based; outline: as §4
Mus musculus [23] = assay: Antiallodynic activity in albino Swiss CD1 IGS mouse model of streptozocin-induced type1 diabetic neuropathic pain assessed as increase in mechanical threshold for paw withdrawal at 0.008 nmol, it administered on day 10 after STZ injection measured at 30 mins post dose by Von Frey test; type: functional, organism-based; outline: as §5
Mus musculus [24] = assay: Antiallodynic activity in albino Swiss CD1 IGS mouse model of streptozocin-induced type1 diabetic neuropathic pain assessed as increase in mechanical threshold for paw withdrawal at 0.008 nmol, it administered on day 10 after STZ injection measured at 180 mins post dose by Von Frey test; type: functional, organism-based; outline: as §5
Mus musculus [25] = assay: Antihyperalgesic activity in albino Swiss CD1 IGS mouse model of streptozocin-induced type1 diabetic neuropathic pain assessed as increase in paw withdrawal latency at 0.008 nmol, it administered on day 10 after STZ injection measured at 180 mins post dose by […]; type: functional, organism-based; outline: as §5
Nociceptin receptor [26] = target: T1, Nociceptin receptor; assay: Agonist activity at human nociceptin receptor expressed in CHO cell membrane incubated for 60 mins by [35S]GTPgammaS binding assay relative to control; type: functional, cell membranes
Mus musculus [27] = species: Mus musculus; assay: Neurotoxicity in albino Swiss CD1 IGS mouse assessed as motor impairment at 0.5 nmol, it measured after 15 to 120 mins post dose by rotarod test; type: toxicity, organism-based; conditions: in vivo, icv_or_intrathecal
Outline: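 CD-1 mice given intrathecal compound (5 µL, L5–L6), tested at 15 and 120 min on accelerating rotarod, 2 to 40 rpm over 300 s cutoff, after three training sessions.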

T1 sequence (P41146 whole entry): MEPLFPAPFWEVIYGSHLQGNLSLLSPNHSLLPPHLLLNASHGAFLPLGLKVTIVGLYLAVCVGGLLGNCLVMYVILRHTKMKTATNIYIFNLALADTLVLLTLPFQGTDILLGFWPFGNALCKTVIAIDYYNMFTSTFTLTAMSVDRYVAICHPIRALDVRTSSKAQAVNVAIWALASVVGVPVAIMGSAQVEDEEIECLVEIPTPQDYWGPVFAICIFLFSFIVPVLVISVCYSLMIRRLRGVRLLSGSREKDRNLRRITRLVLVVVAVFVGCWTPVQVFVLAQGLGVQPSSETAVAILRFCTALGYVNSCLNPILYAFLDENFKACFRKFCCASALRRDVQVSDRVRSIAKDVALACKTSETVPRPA

Compound: CN1CC[C@]23c4c5ccc(O)c4O[C@H]2[C@@H](O)C=C[C@H]3[C@H]1C5 [MORPHINE]
- Activity (Mus musculus [1]): Active
- Activity (Mus musculus [2]): inactive
- ED50 (Mus musculus [3]): 7 nmol
- ED50 (Mus musculus [4]): 7.46 nmol
- MPE (Mus musculus [5]): 36.5%
- MPE (Mus musculus [6]): 30.15%
- MPE (Mus musculus [7]): 63.8%
- MPE (Mus musculus [8]): 100%
- Activity (Mus musculus [9]): Dose-dependent effect
- MPE (Mus musculus [10]): 50%
- MPE (Mus musculus [11]): 50%

Compound: CC[C@H](C)[C@H](NC(=O)[C@H](CCCNC(=N)N)NC(=O)[C@H](Cc1ccc(O)cc1)NC(=O)[C@H](Cc1ccc(O)cc1)NC(=O)[C@@H](N)CCCNC(=N)N)C(=O)N[C@@H](CCCCN)C(N)=O
- inhibition (Nociceptin receptor [12]): inactive
- Activity (Nociceptin receptor [13]): inactive
- Activity (Mus musculus [14]): Non-toxic
- Activity (Mus musculus [15]): Active
- Activity (Mus musculus [16]): inactive
- Activity (Mus musculus [17]): inactive

Compound: Cc1cc(O)cc(C)c1C[C@H](N)C(=O)N[C@H](CCCNC(=N)N)C(=O)N[C@H]1Cc2ccccc2CN(CCC(=O)N[C@@H](CCCNC(=N)N)C(=O)N[C@@H](Cc2ccc(O)cc2)C(=O)N[C@@H](Cc2ccc(O)cc2)C(=O)N[C@@H](CCCNC(=N)N)C(=O)N[C@@H](Cc2c[nH]c3ccccc23)C(=O)N[C@@H](CCCNC(=N)N)C(N)=O)C1=O (H-[Dmt][dR][X1]RYYRWR-NH2)
- Activity (Mus musculus [18]): Active
- Ki (Nociceptin receptor [19]): 47 nM
- ED50 (Mus musculus [3]): 0.0009 nmol
- ED50 (Mus musculus [4]): 0.002 nmol
- Activity (Mus musculus [14]): Non-toxic
- Activity (Mus musculus [20]): inactive
- Activity (Mus musculus [21]): inactive

Compound: CC[C@H](C)[C@@H](NC(=O)[C@H](CCCNC(=N)N)NC(=O)[C@H](Cc1ccc(O)cc1)NC(=O)[C@H](Cc1ccc(O)cc1)NC(=O)[C@H](CCCNC(=N)N)NC(C)=O)C(=O)N[C@@H](CCCCN)C(N)=O
- inhibition (Nociceptin receptor [12]): inactive
- inhibition (Nociceptin receptor [22]): 70%
- Activity (Mus musculus [23]): Active
- Activity (Mus musculus [24]): inactive
- Activity (Mus musculus [25]): inactive

Compound: CC(=O)N[C@@H](CCCNC(=N)N)C(=O)N[C@@H](Cc1ccc(O)cc1)C(=O)N[C@@H](Cc1ccc(F)cc1)C(=O)N[C@@H](CCCNC(=N)N)C(=O)N[C@@H](Cc1c[nH]c2ccccc12)C(=O)N[C@@H](CCCNC(=N)N)C(N)=O (Ac-RY[Phe(4-F)]RWR-NH2)
- Activity (Nociceptin receptor [26]): 70%

Compound: Cc1cc(O)cc(C)c1C[C@H](NC(=O)[C@H](Cc1ccc(O)cc1)NC(=O)[C@H](CCCNC(=N)N)NC(=O)CCN1Cc2ccccc2C[C@H](NC(=O)[C@@H](CCCNC(=N)N)NC(=O)[C@@H](N)Cc2c(C)cc(O)cc2C)C1=O)C(=O)N[C@@H](CCCNC(=N)N)C(=O)N[C@@H](Cc1c[nH]c2ccccc12)C(=O)N[C@@H](CCCNC(=N)N)C(N)=O (H-[Dmt][dR][X1]RY[Dmt]RWR-NH2)
- Activity (Mus musculus [18]): Active
- ED50 (Mus musculus [3]): 0.0009 nmol
- ED50 (Mus musculus [4]): 0.005 nmol
- Activity (Mus musculus [14]): Non-toxic
- Activity (Mus musculus [20]): inactive
- Activity (Mus musculus [21]): inactive

Compound: Cc1cc(O)cc(C)c1C[C@H](N)C(=O)N[C@H](CCCNC(=N)N)C(=O)N[C@H]1Cc2ccccc2CN(CCC(=O)N[C@@H](CCCNC(=N)N)C(=O)N[C@@H](Cc2ccc(O)cc2)C(=O)N[C@@H](Cc2ccc(F)cc2)C(=O)N[C@@H](CCCNC(=N)N)C(=O)N[C@@H](Cc2c[nH]c3ccccc23)C(=O)N[C@@H](CCCNC(=N)N)C(N)=O)C1=O (H-[Dmt][dR][X1]RY[Phe(4-F)]RWR-NH2)
- Activity (Mus musculus [18]): Active
- Activity (Mus musculus [27]): Toxic
- Activity (Mus musculus [20]): inactive
- Activity (Mus musculus [21]): inactive
